ChEMBL document CHEMBL4665734, “Optimization of globomycin analogs as novel gram-negative antibiotics” (Bioorg Med Chem Lett, 2020)
Values after ≈ are worked out from the molar mass of the structure shown. Starred links: 1 amine or outer side, 2 acyl side, 3 side chain; linkers in the order of their positions; H or OH if unused. Non-standard residues stand in square brackets, D forms with d. Residues, ends and D or L forms follow the SMILES beside them. *: point of attachment. X3 = C[C@H](CO[C@H](CC1CC2(CCC2)C1)[C@@H](C)C(=O)[*:2])N[*:1]; X10 = CCCCCC[C@@H](OC[C@@H](CC)N[*:1])[C@@H](C)C(=O)[*:2]; X1 = CCCCCC[C@@H](OC[C@@H](C)N[*:1])[C@@H](C)C(=O)[*:2]; X8 = CCCCCC[C@@H](O[C@@H](C)CN[*:1])[C@@H](C)C(=O)[*:2]; X7 = CCCCCC[C@@H](O[C@H](C)CN[*:1])[C@@H](C)C(=O)[*:2]; Gly(cHept) = N[C@H](C(=O)O)C1CCCCCC1; aThr = C[C@H](O)[C@H](N)C(=O)O; NMeL = CN[C@@H](CC(C)C)C(=O)O; Chg = N[C@H](C(=O)O)C1CCCCC1; NMeNva = CCC[C@H](NC)C(=O)O; Propyl(3-NMe2) = CN(C)CCC*; Dap = NC[C@H](N)C(=O)O; X5 = NCCCNCCC*

Legend:
[1] = Growth inhibition of Staphylococcus aureus USA300
Escherichia coli = assay: Inhibition of LspA in Escherichia coli CFT073imp4213 harboring outer membrane-permeable mutant assessed as inhibition of bacterial growth
Method in brief: (§1)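 Read-out is the minimum inhibitory concentration, reported in µM.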

[2] = Stability of the compound in mouse plasma assessed as parent compound remaining after 24 hrs; format: ADME, cell-free; conditions: read-out: Stabilty
Method in brief: (§2)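 Test compound incubated for 24 hour in human, rat or mouse plasma. Stability is reported as the percentage of parent compound remaining.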

Escherichia coli CFT073 = assay: Inhibition of LspA in wild type Escherichia coli CFT073 assessed as inhibition of bacterial growth; method in brief: as §1
[3] = Stability of the compound in human plasma assessed as parent compound remaining after 24 hrs; format: ADME, cell-free; conditions: read-out: Stabilty; method in brief: as §2
[4] = Lipophilicity, logD of the compound at pH 7.4; conditions: buffer, pH 7.4, logD
[5] = Clearance in iv dosed mouse; format: ADME, organism-based; conditions: in vivo
[6] = Clearance in mouse liver microsomes; format: ADME, Microsome
Method in brief: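 Intrinsic clearance in rat or mouse liver microsomes, expressed in mL/min/kg.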

Klebsiella pneumoniae = assay: Inhibition of LspA in Klebsiella pneumoniae assessed as inhibition of bacterial growth
[7] = Protein binding in mouse plasma; format: ADME, cell-free; conditions: read-out: PPB (converted)
[8] = Half life in iv dosed mouse; format: ADME, organism-based; conditions: in vivo
Enterobacter cloacae = assay: Inhibition of LspA in Enterobacter cloacae assessed as inhibition of bacterial growth
Acinetobacter baumannii = assay: Inhibition of LspA in Acinetobacter baumannii assessed as inhibition of bacterial growth
[9] = Protein binding in rat plasma; format: ADME, cell-free; conditions: read-out: PPB (converted)
[10] = Stability of the compound in rat plasma assessed as parent compound remaining after 24 hrs; format: ADME, cell-free; conditions: read-out: Stabilty; method in brief: as §2
Jurkat = assay: Cytotoxicity against human Jurkat cells; format: cell-based
Method in brief: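 Jurkat cell growth assay. Result reported as antiproliferative EC50.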

Pseudomonas aeruginosa = assay: Inhibition of LspA in Pseudomonas aeruginosa assessed as inhibition of bacterial growth

| SMILES | MIC [1] [µM] | MIC (Escherichia coli) [µM] | remaining at 24 h [2] [%] | MIC (Escherichia coli CFT073) [µM] | remaining at 24 h [3] [%] | logD [4] | also measured |
| --- | --- | --- | --- | --- | --- | --- | --- |
| CCCCCC[C@H]1O[C@H](C)CNC(=O)[C@H]([C@H](C)O)NC(=O)[C@H](CN)NC(=O)[C@H](C2CCCCC2)NC(=O)[C@H](CC(C)C)N(C)C(=O)[C@@H]1C (cyclo([Chg][Dap][aThr][X7][NMeL])) | 100 (≈ 68.1 µg/mL) | 0.4 (≈ 0.272 µg/mL) | 92 | 35 (≈ 23.8 µg/mL) | 100 |  |  |
| CCCCCC[C@H]1OC[C@@H](CC)NC(=O)[C@H]([C@H](C)O)NC(=O)[C@H](CN)NC(=O)[C@H](C2CCCCC2)NC(=O)[C@H](CC(C)C)N(C)C(=O)[C@@H]1C (cyclo([Chg][Dap][aThr][X10][NMeL])) | 50 (≈ 34.7 µg/mL) | 0.024 (≈ 0.0167 µg/mL) | 87 | 2.2 (≈ 1.53 µg/mL) | 101 |  |  |
| CCCCCC[C@H]1OCCCNC(=O)[C@H]([C@H](C)O)NC(=O)[C@H](CN)NC(=O)[C@H](C2CCCCC2)NC(=O)[C@H](CC(C)C)N(C)C(=O)[C@@H]1C | 100 (≈ 68.1 µg/mL) | 0.39 (≈ 0.266 µg/mL) | 101 | 12 (≈ 8.17 µg/mL) | 96 |  |  |
| CCCCCCN1CCCNC(=O)[C@H]([C@H](C)O)NC(=O)[C@H](CN)NC(=O)[C@H]([C@H](C)CC)NC(=O)[C@H](CC(C)C)N(C)C(=O)[C@@H]1C | > 100 | 12.5 (≈ 8 µg/mL) | 100 | > 100 | 101 |  |  |
| CCCCCC[C@H]1OC[C@@H](C)NC(=O)[C@H]([C@H](C)O)NC(=O)[C@H](CN)NC(=O)[C@H](C2CCCCC2)NC(=O)[C@H](CC(C)C)N(C)C(=O)[C@@H]1C | 71 (≈ 48.3 µg/mL) | 0.034 (≈ 0.0232 µg/mL) | 94 | 2.9 (≈ 1.97 µg/mL) | 93 |  |  |
| CCCCCC[C@H]1C(=O)N(C)[C@@H](CC(C)C)C(=O)N[C@@H](C2CCCCC2)C(=O)N[C@@H](CN)C(=O)N[C@@H]([C@H](C)O)C(=O)NCCN1C | 100 (≈ 65.2 µg/mL) | 0.39 (≈ 0.254 µg/mL) | 81 | 12 (≈ 7.82 µg/mL) | 92 |  |  |
| CCCCCC[C@H]1O[C@@H](C)CNC(=O)[C@H]([C@H](C)O)NC(=O)[C@H](CN)NC(=O)[C@H](C2CCCCC2)NC(=O)[C@H](CC(C)C)N(C)C(=O)[C@@H]1C (cyclo([Chg][Dap][aThr][X8][NMeL])) | 100 (≈ 68.1 µg/mL) | 0.1 (≈ 0.0681 µg/mL) | 101 | 12 (≈ 8.17 µg/mL) | 91 |  |  |
| CC[C@@H](C)[C@@H]1NC(=O)[C@H](CC(C)C)N(C)C(=O)[C@H](C)[C@@H](CCCCC(C)(C)C)OC(=O)CNC(=O)[C@H]([C@H](C)O)NC(=O)[C@H](CN)NC1=O | 100 (≈ 68.3 µg/mL) | 0.035 (≈ 0.0239 µg/mL) |  | 3.1 (≈ 2.12 µg/mL) |  | 3 |  |
| CCC[C@H]1C(=O)N[C@@H](C2CCCCCC2)C(=O)N[C@@H](CN)C(=O)N[C@@H](COCCCNCCCN)C(=O)N[C@H](C)CO[C@H](CC2CC3(CCC3)C2)[C@@H](C)C(=O)N1C (cyclo([Dap]S(X5)[X3][NMeNva][Gly(cHept)])) | 18 (≈ 14.5 µg/mL) |  | 106 | 1.6 (≈ 1.29 µg/mL) | 103 | 0.7 | clearance [5]: 12 mL/min/kg; CLhep predicted [6]: 53 mL/min/kg; MIC (Klebsiella pneumoniae): 3.1 µM (≈ 2.5 µg/mL); fraction unbound [7]: 0.001; half-life [8]: 4.6 h; MIC (Enterobacter cloacae): 3.1 µM (≈ 2.5 µg/mL); MIC (Acinetobacter baumannii): 50 µM (≈ 40.3 µg/mL); fraction unbound [9]: 0.025; remaining at 24 h [10]: 118%; EC50 (Jurkat): > 50 µM; MIC (Pseudomonas aeruginosa): 50 µM (≈ 40.3 µg/mL) |
| CCCCCC[C@H]1OC[C@@H](C)NC(=O)[C@H](CN(C)CCCN)NC(=O)[C@H](CN)NC(=O)[C@H](C2CCCCCC2)NC(=O)[C@H](CCC)N(C)C(=O)[C@@H]1C | 100 (≈ 73.7 µg/mL) | 0.39 (≈ 0.287 µg/mL) |  | 8.8 (≈ 6.49 µg/mL) |  | 1.8 |  |
| CCCCCC[C@H]1OC[C@@H](C)NC(=O)[C@H](COCCCN(C)C)NC(=O)[C@H](CN)NC(=O)[C@H](C2CCCCC2)NC(=O)[C@H](CC(C)C)N(C)C(=O)[C@@H]1C (cyclo([Chg][Dap]S(Propyl(3-NMe2))[X1][NMeL])) | 100 (≈ 75.2 µg/mL) | 0.39 (≈ 0.293 µg/mL) |  | 25 (≈ 18.8 µg/mL) |  | 2.1 |  |
